KCNK9 block = KCNK9 potassium channel inhibitors, primary screen, HEK293 cells, thallium flux. Potassium channel subfamily K member 9 (Homo sapiens), Q9NPC2. FluxOR thallium flux fluorescence; hits give low values. B-score at 10 µM. 1.2% of 310,000 active. AID 488922, 2010;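 active means ratio B-score over 3 SD below the library mean, with starting fluorescence within 5 SD of its mean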;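 further: negative B-score means less thallium flux so channel inhibition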
Target sequence (Q9NPC2 whole entry, looked up): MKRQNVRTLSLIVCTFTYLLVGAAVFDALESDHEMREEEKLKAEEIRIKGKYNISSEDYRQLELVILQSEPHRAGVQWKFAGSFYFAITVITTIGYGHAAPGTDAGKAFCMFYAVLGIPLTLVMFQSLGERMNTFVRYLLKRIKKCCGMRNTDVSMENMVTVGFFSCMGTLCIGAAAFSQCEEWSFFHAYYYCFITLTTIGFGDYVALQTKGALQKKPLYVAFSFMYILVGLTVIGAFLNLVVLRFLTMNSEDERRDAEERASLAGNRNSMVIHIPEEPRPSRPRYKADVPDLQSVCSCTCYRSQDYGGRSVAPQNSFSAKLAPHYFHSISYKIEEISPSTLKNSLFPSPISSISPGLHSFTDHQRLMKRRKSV
Kir21 inh = inhibitors of mouse Kir2.1 inward-rectifier potassium channel; HEK293-Kir2.1, FluxOR thallium flux fluorescence; hits give low values; B-score at 10 µM; 0.85% of 310,000 active; AID 1672, 2009;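 active means fluorescence ratio B-score at or below minus 3 SD of library scores, with starting-brightness B-score within 2 SD, cut at about -4.2 in these data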;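 further: channel flux triggered by added potassium and thallium sulfate stimulus; B-score of peak minus minimum fluorescence over baseline after thallium stimulus; more negative B-score means stronger Kir2.1 block with less thallium influx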
KCNQ1 pot = potentiators or activators of KCNQ1 channel, primary screen, cell-based, thallium flux, high-throughput | CHO-K1 KCNQ1, thallium flux FluxOR fluorescence; hits give high values | B-score at 10 µM | 0.35% of 310,000 active;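 active means fluorescence ratio B-score, a plate-corrected score, at least three library SD, with initial intensity B-score within 5 SD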
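assay system = CHO-K1 cells stably expressing KCNQ1 | medium = assay buffer, equal DMSO in all wells | timing = 37 °C overnight plating, 90-min dark dye load, 20-min compound pretreatment | measured by = kinetic FluxOR thallium fluorescence, 10-s 1-Hz baseline, 110-s post-stimulus read | measure = fluorescence change relative to baseline, converted to B score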
KCNK3 inh = human KCNK3 channel inhibitors, primary screen, CHO cells, FluxOR thallium flux, B-score | B-score at 10 µM | FluxOR fluorescence; hits give low values | Potassium channel subfamily K member 3 (Homo sapiens), O14649 | AID 602410, 2012 | 0.84% of 340,000 active;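 active means B-score under library mean minus 4 SD, starting fluorescence ratio at most library mean plus 5 SD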;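 further: more negative B-score means stronger inhibition of thallium flux through KCNK3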
hERG rescue = hERG rescue from dofetilide block, primary screen, cell-based, CHO-hERG, FluxOR thallium flux, dofetilide IC70. Voltage-gated inwardly rectifying potassium channel KCNH2 (Homo sapiens), Q12809. dofetilide IC70 present. activation (rescue from dofetilide block), less the hit threshold, % at 10 µM. 0.51% of 310,000 active. AID 1511, 2009;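 active means activation above the mean of controls blocked by dofetilide plus 5 SD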;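 further: thallium influx through hERG after potassium depolarization seen as dye fluorescence rise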
KCNQ1 inh = inhibitors of human KCNQ1 channel, primary screen, cell-based, thallium flux, high-throughput; B-score at 10 µM; Potassium voltage-gated channel subfamily KQT member 1 (Homo sapiens), P51787; 1.3% of 310,000 active; CHO-K1 KCNQ1, FluxOR thallium flux fluorescence; hits give high values;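 active means compounds whose thallium flux B-score, printed positive for inhibition, exceeds three library SD while starting fluorescence stays within three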;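 further: channel opened by potassium depolarization with thallium stimulus after 20 min compound exposure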
KCNK9 inh conf = KCNK9 potassium channel inhibitors, confirmation, HEK293 cells, thallium flux, duplicate | shares compounds with KCNK9 block | FluxOR thallium flux fluorescence | inhibition, % at 10 µM | 43% of 4,900 active | AID 492992, 2010;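 active means thallium signal inhibited by more than 5 SD of the compound-free buffer control wells, on both duplicate plates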;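 further: 0% = assay buffer control wells without compound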
Kir21 sel = mouse Kir2.1 channel inhibition, confirmation, selectivity assay for KCNK9 modulator project, cell-based, HEK293, thallium flux; 4% of 4,900 active; inhibition, % at 10 µM; Kir2.1 cells, FluxOR thallium flux fluorescence; shares compounds with KCNK9 block;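 active means thallium signal drop more than 5 SD beyond the mean of the no-compound control wells, seen in both duplicate plates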;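 further: signal is fluorescence rise after thallium addition divided by baseline fluorescence; plate controls were assay buffer only for no effect and full block by chlorpromazine control for full effect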
HEK293 Tl ctr = thallium flux in non-induced HEK293 cells, confirmation, counter-screen for KCNK9 inhibitor project, cell-based, second counter screen, non-induced KCNK9-HEK293; shares compounds with KCNK9 block; FluxOR thallium flux; inhibition, % at 10 µM; 40% of 4,900 active; AID 492997, 2010;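 active means thallium signal drop beyond 5 SD of the untreated control mean, on both duplicate plates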;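 further: plate controls were buffer only IC0 wells for no effect and SID17386958 at its maximal inhibitory level for full effect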
* hit, by the source's call; i = inactive; . = not tested or not shown. Shown are actives, neighbours in structure and some others; about 3.8% of the full set was active somewhere.

SMILES	KCNK9 block	Kir21 inh	KCNQ1 pot	KCNK3 inh	hERG rescue	KCNQ1 inh	KCNK9 inh conf	Kir21 sel	HEK293 Tl ctr
O=C(CCS(=O)(=O)c1ccc2c(c1)NC(=O)CS2)NCCc1ccccc1	i	0.67	i	i	-10	i	.	.	.
COc1ccccc1NC(=O)/C(=C/c1cccc([N+](=O)[O-])c1)c1ccccc1	-8.6*	0.38	i	i	-10	6*	54%*	i	38%*
COC(=O)c1cc(NC(=O)C(C)c2ccc(CC(C)C)cc2)ccc1O (stereo unspecified)	i	-0.62	i	i	-5	i	i	i	i
O=C(NCc1ccccc1)C12CN(Cc3ccccc3)CC1C(c1cccc([N+](=O)[O-])c1)=NO2 (stereo unspecified)	i	0.05	i	i	-13	i	i	i	i
CC(C)OCCCNC(=O)C1CCN(S(=O)(=O)N2CCCC2)CC1	-8.1*	-0.03	i	i	-21	i	i	i	i
COc1ccc([C@@H]2C[C@H]3CN(Cc4ccccc4OC)C(=O)[C@]34CCCN24)cc1C	i	-0.54	i	i	-11	i	.	.	.
Cc1ccc(C(=O)N/N=C2\SCC(=O)N2c2cc(C)ccc2C)cc1	i	0.83	i	i	-11	i	i	i	i
C=C(C(=O)c1ccccc1)C(CC(=O)c1ccccc1)c1ccccc1 (stereo unspecified)	-13*	-1.3	i	i	-3	i	45%*	i	44%*
CC(Oc1ccc(Cl)cc1Cl)C(=O)Nc1ccc(S(=O)(=O)Nc2cnc3ccccc3n2)cc1 (stereo unspecified)	i	-0.17	i	.	-7	i	i	i	i
N#CC1=C(N)C(C#N)(C#N)C(c2cccnc2)C2CCCC=C12 (stereo unspecified)	i	-0.57	i	.	-8	i	.	.	.
COc1ccccc1NC(=O)Nc1nnc(C(C)c2ccccc2)s1 (stereo unspecified)	-10*	-0.33	i	i	-11	i	56%*	i	24%*
O=C(c1cccc(S(=O)(=O)N2CCCCC2)c1)N(CCc1ccccc1)Cc1ccccc1	-16*	-2.8	i	i	-16	6*	62%*	i	36%*
COc1cc2c(C(=O)NCc3ccc4c(c3)OCO4)cn(C)c(=O)c2cc1OC	i	0.79	i	i	-1	i	.	.	.
CC12CCC(=O)N1C(C(=O)Nc1nccs1)CS2 (stereo unspecified)	.	.	.	i	.	.	.	.	.
O=C(Cc1ccccc1Cl)Nc1ccc(S(=O)(=O)Nc2nccs2)cc1	i	-0.02	i	i	-12	i	.	.	.
CCN(CC1CCCN(CCc2cccc(F)c2)C1)C(=O)c1ccc(CSC)o1 (stereo unspecified)	i	-2.4	i	i	-13	i	.	.	.
Cc1cc(OCC(=O)N2CCC(C(N)=O)CC2)c2c(C)cc(=O)oc2c1	i	-0.31	i	i	-6	i	.	.	.
Cc1cccc(OCc2nc(-c3ccc(Br)o3)no2)c1	i	0.42	i	i	-7	i	i	i	24%*
CN(Cc1ccc(C(F)(F)F)cc1)C(=O)c1ccc(Oc2ccccc2)cc1	i	0.04	i	i	-3	i	i	i	26%*
C[n+]1c2cc(N)ccc2cc2ccc(N)cc21	.	.	.	i	.	.	.	.	.
CCOC(=O)c1ccccc1NC(=O)c1c(F)c(F)c(F)c(F)c1F	i	0.62	i	i	-16	i	i	i	i
COc1ccc(/C=C/C(=O)c2ccc(O)cc2)cc1CN1CCOCC1	i	0.68	i	i	-9	i	.	.	.
CC(C)(C)c1ccc(OCCC(=O)OCC(=O)NC(=O)NC2CCCC2)cc1	-9.8*	0.53	i	i	-11	i	i	i	i
CCOC(=O)C1NN=C(C(=O)c2ccc(C)cc2)C1c1ccc(C)cc1 (stereo unspecified)	i	-3.2	i	i	-3	i	.	.	.
COc1ccc(CC(C)N2CCN(c3cccc(C(F)(F)F)c3)CC2)cc1OC (stereo unspecified)	i	0.31	i	i	-5	i	i	i	i
SMILES	KCNK9 block	Kir21 inh	KCNQ1 pot	KCNK3 inh	hERG rescue	KCNQ1 inh	KCNK9 inh conf	Kir21 sel	HEK293 Tl ctr
COCCn1c(-c2ccc(Cl)cc2Cl)nc2c(c(=O)c3ccccc3n2C)c1=O	i	-0.49	i	i	-8	i	.	.	.
O=C1ON=C(c2ccccc2)/C1=C/c1ccccc1	i	0.55	i	i	-8	i	.	.	.
Cc1[nH]n(-c2ccc(Br)cc2)c(=O)c1/C=N/NC(=O)c1ccccc1	i	-0.22	i	i	-9	i	i	i	i
C=CCNC(=O)CN(Cc1ccccc1)S(=O)(=O)c1ccc(C)cc1	i	0.56	i	i	-12	i	.	.	.
COc1ccc(NC2CCCN(C(=O)CCc3ccccc3F)C2)cc1 (stereo unspecified)	i	-1.9	i	i	-7	i	i	i	i
Fc1ccc(N2N=C(c3cccs3)CC2c2ccccc2)cc1 (stereo unspecified)	-11*	-0.32	i	i	-13	i	50%*	i	45%*
Cc1ccccc1C(=O)Nc1cccc(NC(=O)c2ccc(F)cc2)c1	i	0.08	i	i	-3	i	.	.	.
O=C(Nc1ccc(F)c(Cl)c1)c1ccccc1NC(=O)C1CCCCC1C(=O)O (stereo unspecified)	.	.	.	i	.	.	.	.	.
CCOC(=O)c1c(C)[nH]c(N=Nc2ccccc2C)c1C	-9.4*	1.1	i	i	-7	i	52%*	i	i
